Drawing on ChEMBL document CHEMBL1275530, “Aspergillus fumigatus forms biofilms with reduced antifungal drug susceptibility on bronchial epithelial cells” (2008), this text covers MIC50 and MIC90 for six compounds.

Converted amounts (≈) assume the structure as drawn. *1 amine or outer side, *2 acyl side, *3 side chain or, on linkers, in order; H or OH if unused. Where a SMILES comes first, the peptide text is derived from it. Bridges are numbered along the chain shown (N, C = ends). [ ]: non-standard residue; d: D form. The star is where a group is joined. hTyr(3S-OH,4S-OH,3'-OSO3H) = N[C@H](C(=O)O)[C@H](O)[C@@H](O)c1ccc(O)c(OS(=O)(=O)O)c1; Orn(4R-OH,5R-OH) = O=C([C@H](C[C@@H](O)[C@@H](O)N[*:3])N[*:1])[*:2]; Pro(3S-OH,4S-Me) = C[C@H]1CN[C@H](C(=O)O)[C@H]1O; X1 = CCCCCOc1ccc(-c2cc(-c3ccc(C(=O)*)cc3)no2)cc1; Gln(3R-OH) = NC(=O)C[C@@H](O)[C@H](N)C(=O)O; Hyp = O=C(O)[C@@H]1C[C@@H](O)CN1

Common to all, as to assay type: functional
The test system of assay [1] is Aspergillus fumigatus. The assay can be described thus: Antifungal activity against Aspergillus fumigatus ATCC 9197 grown as biofilm on 16HBE cell after 24 to 48 hrs by XTT assay. Put shortly:
(§1)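 Biofilm grown in PS 96-well plates on confluent 16HBE14o− (1) or CFBE41o− (2) cells on fibronectin/collagen coating. Conidia (10^6/ml) in MEM plus 10% FCS adhered 2 h at 37°C, 5% CO2. Drugs were added after 24–48 h of biofilm growth and incubated another 24 h and 48 h. Sessile MIC was read by XTT as 50% (MIC-2) or 90% (MIC-1) inhibition of metabolic activity versus drug-free control. CFU were also plated. Three repeats.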
(In general: Tetrazolium dyes change colour on reduction, which living cells bring about.)

Assay [2] has as its system Aspergillus fumigatus. Nature of the assay: Antifungal activity against Aspergillus fumigatus ATCC 9197 grown as planktonic cell on 16HBE cell after 48 hrs by broth microdilution method. As to conditions: ATCC 9197, 48 h. Put shortly:
(§2)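 CLSI M38-A broth microdilution on planktonic conidia, with drugs added at once and end points read at 24 h and 48 h. Ranges in μg/ml: AMB 0.06 to 32; liposomal AMB, voriconazole, posaconazole, itraconazole, caspofungin and micafungin 0.03 to 16. Inoculum was the same as in the XTT assay. Three repeats.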
(In general: Broth dilution looks for growth in wells or tubes with falling amounts of substance.)

Assay [3] concerns Aspergillus fumigatus. Nature of the assay: Antifungal activity against Aspergillus fumigatus ATCC 9197 grown as biofilm on CFBE41o cell after 24 to 48 hrs by XTT assay. Put shortly:
as §1

For assay [4], the system named is Aspergillus fumigatus. The assay can be described thus: Antifungal activity against Aspergillus fumigatus ATCC 9197 grown as planktonic cell on CFBE41o cell after 48 hrs by broth microdilution method. As to conditions: ATCC 9197, 48 h. Put shortly: as §2
Assay [5] relates to Aspergillus fumigatus. The assay can be described thus: Antifungal activity against Aspergillus fumigatus ATCC 9197 grown as biofilm on polystyrene after 24 to 48 hrs by XTT assay. An outline of the steps: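 Biofilm was formed on polystyrene without epithelial cells, starting from 10^6 conidia/ml in MEM plus 10% FCS. Drugs were added after 24–48 h of biofilm growth. After a further 24 h and 48 h, XTT reduction gave MICs at 50% and 90% inhibition of metabolic activity relative to a drug-free control.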

For assay [6], the system named is Aspergillus fumigatus. Nature of the assay: Antifungal activity against Aspergillus fumigatus ATCC 9197 grown as planktonic cell on polystyrene after 48 hrs by broth microdilution method. As to conditions: ATCC 9197, 48 h. Put shortly: as §2

On to `C[C@@H]1[C@H](O)[C@@H](C)/C=C/C=C/C=C/C=C/C=C/C=C/C=C/[C@H](O[C@@H]2O[C@H](C)[C@@H](O)[C@H](N)[C@@H]2O)C[C@@H]2O[C@](O)(C[C@@H](O)C[C@@H](O)[C@H](O)CC[C@@H](O)C[C@@H](O)CC(=O)O[C@H]1C)C[C@H](O)[C@H]2C(=O)O` [AMPHOTERICIN B], for which the MIC50 with Aspergillus fumigatus [1] was 2 µg/mL (≈ 2.16 µM); in the assay on Aspergillus fumigatus [2] it was 0.5 µg/mL (≈ 0.541 µM); against Aspergillus fumigatus [3], 4 µg/mL (≈ 4.33 µM); with Aspergillus fumigatus [4] it was 0.5 µg/mL (≈ 0.541 µM); with Aspergillus fumigatus [5], 8 µg/mL (≈ 8.66 µM); in the assay with Aspergillus fumigatus [6], 1 µg/mL (≈ 1.08 µM). Moreover, the MIC90 worked out at 4 µg/mL (≈ 4.33 µM) against Aspergillus fumigatus [1]; 1 µg/mL (≈ 1.08 µM) in the assay with Aspergillus fumigatus [2]; 8 µg/mL (≈ 8.66 µM) in the assay with Aspergillus fumigatus [3]; 1 µg/mL (≈ 1.08 µM) against Aspergillus fumigatus [4]; 16 µg/mL (≈ 17.3 µM) in the assay with Aspergillus fumigatus [5]; 1 µg/mL (≈ 1.08 µM) in the assay with Aspergillus fumigatus [6].
In the case of `CC[C@H](C)C[C@H](C)CCCCCCCCC(=O)N[C@H]1C[C@@H](O)[C@@H](NCCN)NC(=O)[C@@H]2[C@@H](O)CCN2C(=O)[C@H]([C@H](O)CCN)NC(=O)[C@H]([C@H](O)[C@@H](O)c2ccc(O)cc2)NC(=O)[C@@H]2C[C@@H](O)CN2C(=O)[C@H]([C@@H](C)O)NC1=O` [CASPOFUNGIN], the MIC50 is greater than 8 µg/mL against Aspergillus fumigatus [1], 0.5 µg/mL (≈ 0.457 µM) in the assay with Aspergillus fumigatus [2], greater than 8 µg/mL with Aspergillus fumigatus [3] and 0.5 µg/mL (≈ 0.457 µM) against Aspergillus fumigatus [4]. Further, the MIC90 with Aspergillus fumigatus [1] was greater than 8 µg/mL; against Aspergillus fumigatus [2], 1 µg/mL (≈ 0.915 µM); with Aspergillus fumigatus [3], greater than 8 µg/mL; with Aspergillus fumigatus [4] it was 1 µg/mL (≈ 0.915 µM).
Turning to `CCC(C)n1ncn(-c2ccc(N3CCN(c4ccc(OCC5COC(Cn6cncn6)(c6ccc(Cl)cc6Cl)O5)cc4)CC3)cc2)c1=O` (stereo unspecified) [ITRACONAZOLE], the MIC50 in the assay with Aspergillus fumigatus [1] came to 1 µg/mL (≈ 1.42 µM); against Aspergillus fumigatus [2], 0.125 µg/mL (≈ 0.177 µM); in the assay on Aspergillus fumigatus [3] it was 1 µg/mL (≈ 1.42 µM); in the assay with Aspergillus fumigatus [4] it was 0.125 µg/mL (≈ 0.177 µM); against Aspergillus fumigatus [5], 2 µg/mL (≈ 2.83 µM); against Aspergillus fumigatus [6], 0.5 µg/mL (≈ 0.709 µM). The MIC90 in the assay with Aspergillus fumigatus [1] is 1 µg/mL (≈ 1.42 µM); with Aspergillus fumigatus [2], 0.25 µg/mL (≈ 0.354 µM); against Aspergillus fumigatus [3], 2 µg/mL (≈ 2.83 µM); with Aspergillus fumigatus [4], 0.25 µg/mL (≈ 0.354 µM); against Aspergillus fumigatus [5], 4 µg/mL (≈ 5.67 µM); with Aspergillus fumigatus [6] it was 1 µg/mL (≈ 1.42 µM).
As for `CCCCCOc1ccc(-c2cc(-c3ccc(C(=O)N[C@H]4C[C@@H](O)[C@@H](O)NC(=O)[C@@H]5[C@@H](O)[C@@H](C)CN5C(=O)[C@H]([C@H](O)CC(N)=O)NC(=O)[C@H]([C@H](O)[C@@H](O)c5ccc(O)c(OS(=O)(=O)O)c5)NC(=O)[C@@H]5C[C@@H](O)CN5C(=O)[C@H]([C@@H](C)O)NC4=O)cc3)no2)cc1` [MICAFUNGIN] (X1-[Orn(4R-OH,5R-OH)]T[Hyp][hTyr(3S-OH,4S-OH,3'-OSO3H)][Gln(3R-OH)][Pro(3S-OH,4S-Me)]; lactam 1-C), the MIC50 with Aspergillus fumigatus [1] was greater than 8 µg/mL; with Aspergillus fumigatus [2] it was 0.5 µg/mL (≈ 0.394 µM); against Aspergillus fumigatus [3] it was greater than 8 µg/mL; against Aspergillus fumigatus [4], 0.5 µg/mL (≈ 0.394 µM). The MIC90 in the assay with Aspergillus fumigatus [1] is greater than 8 µg/mL; against Aspergillus fumigatus [2], 1 µg/mL (≈ 0.787 µM); with Aspergillus fumigatus [3], greater than 8 µg/mL; in the assay with Aspergillus fumigatus [4] it was 1 µg/mL (≈ 0.787 µM).
Regarding `CC[C@@H]([C@H](C)O)n1ncn(-c2ccc(N3CCN(c4ccc(OC[C@@H]5CO[C@@](Cn6cncn6)(c6ccc(F)cc6F)C5)cc4)CC3)cc2)c1=O` [POSACONAZOLE], the MIC50 in the assay on Aspergillus fumigatus [1] was 1 µg/mL (≈ 1.43 µM); against Aspergillus fumigatus [2], 0.125 µg/mL (≈ 0.178 µM); in the assay on Aspergillus fumigatus [3], 1 µg/mL (≈ 1.43 µM); in the assay with Aspergillus fumigatus [4], 0.125 µg/mL (≈ 0.178 µM). Also, the MIC90 was determined as 1 µg/mL (≈ 1.43 µM) against Aspergillus fumigatus [1], 0.125 µg/mL (≈ 0.178 µM) with Aspergillus fumigatus [2], 2 µg/mL (≈ 2.85 µM) with Aspergillus fumigatus [3] and 0.125 µg/mL (≈ 0.178 µM) against Aspergillus fumigatus [4].
With `C[C@@H](c1ncncc1F)[C@](O)(Cn1cncn1)c1ccc(F)cc1F` [VORICONAZOLE], the MIC50 against Aspergillus fumigatus [1] is 1 µg/mL (≈ 2.86 µM); with Aspergillus fumigatus [2] it was 0.125 µg/mL (≈ 0.358 µM); against Aspergillus fumigatus [3], 1 µg/mL (≈ 2.86 µM); against Aspergillus fumigatus [4] it was 0.125 µg/mL (≈ 0.358 µM). The MIC90 against Aspergillus fumigatus [1] was found to be 1 µg/mL (≈ 2.86 µM); in the assay on Aspergillus fumigatus [2], 0.125 µg/mL (≈ 0.358 µM); in the assay with Aspergillus fumigatus [3], 2 µg/mL (≈ 5.73 µM); in the assay on Aspergillus fumigatus [4], 0.125 µg/mL (≈ 0.358 µM).
